Reference: ChEMBL document CHEMBL4477183, “Antimicrobial Peptide from the Wild Bee Hylaeus signatus Venom and Its Analogues: Structure-Activity Study and Synergistic Effect with Antibiotics” (J Nat Prod, 2016)
In brackets after ≈: the same amount, converted by molar mass. Non-standard residues stand in square brackets, D forms with d. Residues, ends and D or L forms follow the SMILES beside them. ξ: configuration not given here. ξNle = CCCCC(N)C(=O)O

Experiments:
[1] = tested on: Pseudomonas aeruginosa; assay: Antimicrobial activity against Pseudomonas aeruginosa clinical isolates assessed as FIC index in presence of tetracycline after 20 hrs by drop diffusion test; format: functional
[2] = tested on: Escherichia coli; assay: Antimicrobial activity against Escherichia coli assessed as reduction in bacterial growth after 20 hrs by […]; format: functional
Summary of the method: (§1)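 Broth microdilution in LB (YPG for C. albicans) with 2-fold serial dilutions, final 0.1–100 μM. Mid-log cells grown 3–5 h at 37 °C were added at about 5 × 10^5 cfu/mL, then incubated 20 h at 37 °C with shaking. A540 was read every 15 min to build growth curves. Medium with cells served as growth control; at least three runs in duplicate.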

[3] = tested on: Pseudomonas aeruginosa; assay: Antimicrobial activity against Pseudomonas aeruginosa 5482 assessed as reduction in bacterial growth after 20 hrs […]; format: functional; conditions: Pseudomonas aeruginosa, 5482, 20 h; summary of the method: as §1
[4] = tested on: Staphylococcus aureus; assay: Antimicrobial activity against Staphylococcus aureus clinical isolates from university hospital in Motol assessed as reduction in bacterial growth after 20 hrs by drop diffusion test; format: functional
[5] = tested on: Bacillus subtilis; assay: Antimicrobial activity against Bacillus subtilis assessed as reduction in bacterial growth after 20 hrs by […]; format: functional; summary of the method: as §1
[6] = tested on: Candida albicans; assay: Antifungal activity against Candida albicans assessed as reduction in fungal growth after 20 hrs by […]; format: functional; summary of the method: as §1
[7] = tested on: Pseudomonas aeruginosa; assay: Antimicrobial activity against Pseudomonas aeruginosa clinical isolates assessed as reduction in bacterial growth after 20 hrs by […]; format: functional; summary of the method: as §1
[8] = tested on: Pseudomonas aeruginosa; assay: Antimicrobial activity against Pseudomonas aeruginosa clinical isolates assessed as FIC index in presence of rifampicin after 20 hrs by drop diffusion test; format: functional
[9] = Hemolytic activity in human type RBC after 1 hr; format: ADME, cell-based, Erythrocyte; conditions: red blood cells (erythrocytes), read-out: LC50
Summary of the method: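 Peptides at 2.5–400 μM were incubated with a 4% suspension of human erythrocytes in physiological solution for 1 h at 37 °C, then centrifuged at 250g for 5 min; supernatant A540 was read. Saline-treated cells gave 0% lysis and 0.2% Triton X-100 gave 100%. LC50 is the concentration lysing 50% of cells; duplicates in at least two independent experiments.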

[10] = tested on: Staphylococcus aureus; assay: Antimicrobial activity against Staphylococcus aureus clinical isolates from Liberec regional hospital assessed as reduction in bacterial growth after 20 hrs by […]; format: functional; summary of the method: as §1
[11] = tested on: Staphylococcus aureus; assay: Antimicrobial activity against Staphylococcus aureus clinical isolates assessed as FIC index in presence of amoxicillin after 20 hrs by drop diffusion test; format: functional
[12] = tested on: Staphylococcus epidermidis; assay: Antimicrobial activity against Staphylococcus epidermidis assessed as reduction in bacterial growth after 20 hrs by broth microdilution assay
[13] = tested on: Staphylococcus aureus; assay: Antimicrobial activity against Staphylococcus aureus 6271 assessed as reduction in bacterial growth after 20 hrs by broth microdilution assay; conditions: Staphylococcus aureus, 6271, 20 h
[14] = tested on: Micrococcus luteus; assay: Antimicrobial activity against Micrococcus luteus assessed as reduction in bacterial growth after 20 hrs by […]; format: functional; summary of the method: as §1
[15] = tested on: Staphylococcus aureus; assay: Antimicrobial activity against Staphylococcus aureus clinical isolates from Liberec regional hospital assessed as reduction in bacterial growth after 20 hrs by broth microdilution assay

Molecule	fractional inhibitory concentration index (FICI) [1]	MIC [2]	MIC [3]	MIC [4]	MIC [5]	MIC [6]	MIC [7]	fractional inhibitory concentration index (FICI) [8]	HC50 at 1 h [9]	MIC [10]	fractional inhibitory concentration index (FICI) [11]	MIC [12]	MIC [13]	MIC [14]	MIC [15]
H-GILSKLLKKLKKIIAK-NH2	0.65	18 µM	4.5 µM	10 µM	≤ 7 µM	45 µM	8.5 µM	0.34	> 400 µM	5.9 µM	0.33	1.8 µM	23 µM	≤ 3 µM	–
H-GILSSLWKKLKKIIAK-NH2	0.65	3.4 µM	5.3 µM	5 µM	≤ 7 µM	11 µM	8.8 µM	0.44	197 µM	2 µM	0.56	2 µM	5.3 µM	≤ 3 µM	–
H-KILSSLLKKLKKIIAK-NH2	0.71	16 µM	5 µM	10 µM	≤ 7 µM	25 µM	16 µM	0.26	364 µM	5.5 µM	0.29	1.4 µM	32 µM	≤ 3 µM	–
H-GIMSSLMKKLKKIIKK-NH2	0.63	22 µM	7.1 µM	65 µM	≤ 7 µM	6.3 µM	9.9 µM	0.36	> 400 µM	–	0.17	1.7 µM	54 µM	≤ 3 µM	18 µM
H-GILSSWLKKLKKIIAK-NH2	0.65	11 µM	4 µM	16 µM	≤ 7 µM	17 µM	5.9 µM	0.4	> 400 µM	6.6 µM	0.37	2 µM	16 µM	≤ 3 µM	–
CCCCC(NC(=O)[C@H](CC(C)C)NC(=O)[C@H](CO)NC(=O)[C@H](CO)NC(=O)C(CCCC)NC(=O)[C@@H](NC(=O)CN)[C@@H](C)CC)C(=O)N[C@@H](CCCCN)C(=O)N[C@@H](CCCCN)C(=O)N[C@@H](CC(C)C)C(=O)N[C@@H](CCCCN)C(=O)N[C@@H](CCCCN)C(=O)N[C@H](C(=O)N[C@H](C(=O)N[C@@H](C)C(N)=O)[C@@H](C)CC)[C@@H](C)CC (some centres not stated) (H-GI[ξNle]SSL[ξNle]KKLKKIIA-NH2)	0.58	10 µM (≈ 16.2 µg/mL)	4 µM (≈ 6.5 µg/mL)	6.7 µM (≈ 10.9 µg/mL)	≤ 7 µM	10 µM (≈ 16.2 µg/mL)	7.9 µM (≈ 12.8 µg/mL)	0.93	373 µM	4 µM (≈ 6.5 µg/mL)	0.55	2.5 µM (≈ 4.06 µg/mL)	13 µM (≈ 21.1 µg/mL)	≤ 3 µM	–
H-GILKSLLKKLKKIIAK-NH2	0.52	10 µM	5 µM	10 µM	≤ 7 µM	24 µM	8.9 µM	0.33	> 400 µM	4.3 µM	0.54	2.2 µM	17 µM	≤ 3 µM	–
H-GILSSLLKKLKKIIAK-NH2	0.54	8 µM	5 µM	5 µM	≤ 7 µM	10 µM	7.5 µM	0.39	284 µM	–	0.69	1.8 µM	16 µM	≤ 3 µM	3.8 µM
